Screening results as filed in PubChem.
Most compounds without a hit are left out; they make up all but 4.1% or so of the library.
TAG inh: triacylglycerol accumulation inhibition. H9c2 cells, Nile Red lipid (TAG) fluorescence; cells loaded with 200 µM oleic acid. inhibition, % at 12.5 µM. hit rate 0.66% among 230,000;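 active = pattern-corrected inhibition of lipid staining of at least 50% with the nuclear-stain viability signal not falling by more than 50%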
AHR act: human AHR activation; activation, % at 5 µM; AID 2796; AHR-responsive luciferase reporter cells, luminescence; hit rate 2.5% among 320,000; in the data active = activation above about 47%
Target sequence (P35869 whole entry, looked up): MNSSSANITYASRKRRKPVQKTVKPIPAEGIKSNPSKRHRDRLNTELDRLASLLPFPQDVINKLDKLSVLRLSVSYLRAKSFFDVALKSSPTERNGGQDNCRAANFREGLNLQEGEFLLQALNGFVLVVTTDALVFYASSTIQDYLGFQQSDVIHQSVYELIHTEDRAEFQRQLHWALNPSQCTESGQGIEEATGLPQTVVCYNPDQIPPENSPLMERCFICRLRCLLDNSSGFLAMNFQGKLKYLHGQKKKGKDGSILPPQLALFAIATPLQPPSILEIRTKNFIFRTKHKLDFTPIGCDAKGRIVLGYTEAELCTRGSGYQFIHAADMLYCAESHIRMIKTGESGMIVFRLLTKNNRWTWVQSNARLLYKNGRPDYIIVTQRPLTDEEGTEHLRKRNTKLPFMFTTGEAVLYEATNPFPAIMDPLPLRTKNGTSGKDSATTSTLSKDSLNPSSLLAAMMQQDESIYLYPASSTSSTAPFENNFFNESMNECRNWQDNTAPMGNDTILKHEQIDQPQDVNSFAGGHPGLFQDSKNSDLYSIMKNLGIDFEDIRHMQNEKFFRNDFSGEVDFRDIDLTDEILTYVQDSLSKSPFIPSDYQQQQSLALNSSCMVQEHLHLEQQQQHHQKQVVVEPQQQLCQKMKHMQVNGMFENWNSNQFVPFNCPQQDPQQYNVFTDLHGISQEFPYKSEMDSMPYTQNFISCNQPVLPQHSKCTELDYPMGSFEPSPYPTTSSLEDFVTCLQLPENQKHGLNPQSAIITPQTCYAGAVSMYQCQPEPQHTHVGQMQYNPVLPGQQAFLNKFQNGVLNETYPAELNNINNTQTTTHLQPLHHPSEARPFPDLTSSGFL
SMARCA2 activ: increases SMARCA2 function in MMTV reporter cells. MG213 cells, MMTV-luciferase reporter, dexamethasone, overnight. hit rate 1% among 370,000. activation, % at 9.1 µM. AID 652017; in the data active = activation above about 7.8%
Efflux pump inh: inhibitors of Candida antifungal efflux pumps expressed in yeast. S. cerevisiae Candida pump triplex, Nile Red efflux. inhibition, % at 10 µM. hit rate 0.44% among 330,000. AID 485275;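 active = plate passing quality check with inhibition over a set limit, or well fluorescence over plate mean plus 4 SD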;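 also: Nile Red retained in pooled yeast measured as flow cytometry median fluorescence; higher means more Nile Red kept so more efflux inhibition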
Tb MetRS inh: blocks T. brucei methionyl-tRNA synthetase activity | purified T. brucei MetRS, ATP depletion, Kinase-Glo luminescence | inhibition, % at 11.9 µM | hit rate 0.4% among 360,000 | AID 624268;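 active = inhibition above a per-plate cutoff of the control wells' mean inhibition plus 3 SD, cut at about 5.5% in these data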
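Test system – parasite MetRS enzyme · Reagent – substrates ATP, L-methionine and bulk Escherichia coli tRNA · Doses – 11.9 µM compound single dose, 0.9% DMSO · Times – 15 min enzyme-compound preincubation, 2 h reaction, 10 min detection, 25 °C · Signal – Kinase-Glo luminescence, ATP depletion format · Controls – DMSO-only wells as low control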
Of the large screens only hits and unclear results are named; the others gave an inactive call.

CCOC(=O)c1oc2ccccc2c1NC(=O)C(C)(C)C	none
O=C(Nc1ccc(F)cc1)c1cccc2ccccc12	AHR act 57.5 (no result: TAG inh)
FC(F)(F)c1cc(-c2ccco2)nc(NCc2cccnc2)n1	none
COc1ccc(N(CC(=O)Nc2ccc3c(c2)OCO3)S(=O)(=O)c2ccc(F)cc2)cc1	AHR act 67
CC(=O)c1c(N2CCCC2)[nH]c(-c2ccccc2)nc1=S	none (no result: TAG inh)
CC(=O)Oc1ccc(Cl)cc1/C=C/c1ccc2ccccc2n1	AHR act 70.5 (no result: TAG inh)
Cc1cccc(-n2ncc3c(NCCCO)ncnc32)c1	SMARCA2 activ 7.9
N/C(=N\OC(=O)c1ccccc1Cl)c1ccccn1	AHR act 52 (no result: TAG inh)
COc1ccc(OC)c(/C=N/NC(=O)CCCC(=O)Nc2cccc(Br)c2)c1	AHR act 69.6 (no result: TAG inh)
COc1cccc(-c2cc3c(-n4cccc4)ncnc3o2)c1	AHR act 56
Cc1ccccc1NC(=O)CCS(=O)(=O)c1ccccc1	none (no result: TAG inh, AHR act, Efflux pump inh, Tb MetRS inh)
COc1cc(C(CCN2CCCC2)c2c(OC)cc(OC)c3c(C)cc(=O)oc23)cc(OC)c1OC (centres undefined)	none (no result: Efflux pump inh)
Cc1ccc(CN2C(C(=O)NC3CCCC3)CSCCS2(=O)=O)cc1 (centres undefined)	none (no result: TAG inh, AHR act, Efflux pump inh, Tb MetRS inh)
Cc1ccc2nc(NC(=O)C3CCCN(S(=O)(=O)c4cccc5nonc45)C3)sc2c1 (centres undefined)	none (no result: TAG inh, SMARCA2 activ, Tb MetRS inh)
Cc1n[nH]c(C)c1S(=O)(=O)NC(C)Cc1ccccn1 (centres undefined)	none (no result: TAG inh, AHR act, Efflux pump inh, Tb MetRS inh)
O=C(Nc1cccc([N+](=O)[O-])c1)c1ccccc1	none
CCC(C)c1ccccc1NC(=O)c1cc2cccc([N+](=O)[O-])c2[nH]1 (centres undefined)	AHR act 55
Cc1ccc2nc(CCc3ccc(N)cc3)[nH]c2c1	AHR act 52
Cc1ccc(S(=O)(=O)NNC(=O)c2cc3cc4ccccc4nc3s2)cc1	Tb MetRS inh 8.3
COC(=O)c1c(-c2ccc(OC)cc2)sc2cc3c(cc12)OCO3	none (no result: TAG inh)
O=C(NCCCO)/C(=C/c1ccc(-c2cccc([N+](=O)[O-])c2)o1)NC(=O)c1ccccc1	none
CCc1ccc2nc3nc(C)cc(C)c3c(N)c2c1	AHR act 68 (no result: TAG inh)
CCc1cc2c3c(c(=O)oc2cc1O)CCCC3	AHR act 76
C=C1CCC2C(C)(C)CCC[C@]2(C)[C@H]1CC1=C(O)C(=O)C(CO)=CC1=O (some centres undefined)	none (no result: TAG inh, AHR act, Efflux pump inh, Tb MetRS inh)
COc1ccc(S[C@]2(C(=O)N(C)C)CC(=O)N(C(=O)C3CC3)[C@@H]2c2ccc(OC)cc2)cc1	none (no result: TAG inh, AHR act, Efflux pump inh, Tb MetRS inh)
O=C(Nc1cc(Cl)ccc1-n1cncn1)c1ccc([N+](=O)[O-])s1	AHR act 68.4 (no result: SMARCA2 activ)
O=C(N[C@@H](Cc1cccnc1)C(=O)N1CCC[C@H]1C(=O)NC1CCCC1)c1ccc(Cl)c(Cl)c1	none (no result: TAG inh, AHR act, Efflux pump inh, Tb MetRS inh)
c1cncc(-c2nnc(SCc3nc4ccccc4[nH]3)o2)c1	AHR act 73
COc1ccc(NC(=O)c2oc3ccccc3c2NC(=O)C2CC2)c(OC)c1	AHR act 55 (no result: TAG inh)
COC(=O)[C@H]1C[C@@]2(N3CCCC3)c3ccccc3N(C(=O)OC(C)(C)C)[C@H]2N1C(=O)OC(C)(C)C	none (no result: TAG inh, AHR act, Efflux pump inh, Tb MetRS inh)
Cc1ccc(C(=O)n2ccc3ccc(-c4ccc5ccn(Cc6ccccc6)c5c4)cc32)cc1	none (no result: TAG inh, AHR act, Efflux pump inh, Tb MetRS inh)
Nc1c(Cl)c(Cl)nc(C(=O)OCC(=O)NC2CCCCC2)c1Cl	none
CSCCOC(=O)c1[nH]c2c(c1C)C(=O)CC(c1ccco1)C2 (centres undefined)	TAG inh 56.1
CCCN1C(=O)c2[nH]nc(-c3ccccc3)c2C1c1ccc(F)cc1 (centres undefined)	none (no result: TAG inh, AHR act, Efflux pump inh, Tb MetRS inh)
NCCSc1c(-c2ccc(Cl)cc2)[nH]c2ccccc12	AHR act 48
O=C(Nc1c2ccccc2nc2ccccc12)C(Cl)(Cl)Cl	TAG inh 66 (no result: SMARCA2 activ)
C=CCN1C(C(=O)OC)CN(Cc2cn(Cc3ccc(C)cc3)nn2)CCS1(=O)=O (centres undefined)	none (no result: TAG inh, AHR act, Efflux pump inh, Tb MetRS inh)
Cc1ccc(C(=O)O/N=C(\N)c2cccnc2)cc1[N+](=O)[O-]	none
Cc1cc(NC(=O)c2ccc(Cl)cc2)n(CCOC(=O)c2ccc(Cl)cc2)n1	none (no result: TAG inh)
Fc1ccc(-c2csc(Nc3ccccn3)n2)c(F)c1	AHR act 78
Cc1cccc(NC(=O)c2cc(-c3cc(C)cc(C)c3O)n[nH]2)c1	AHR act 65.5 (no result: TAG inh)
CNC(=O)/C(C#N)=C/c1c(N2CCN(c3ccc(OC)cc3)CC2)nc2c(C)cccn2c1=O	AHR act 55 (no result: TAG inh)
O=C(NNC(=O)c1cc2cc3ccccc3nc2s1)c1cccc(Cl)c1	AHR act 48
O=c1[nH]c(SCc2nc3ccccc3c(=O)n2-c2ccccc2)nc2ccccc12	AHR act 55.4
Cc1cc(N2CCN(c3ncccn3)CC2)nc2c(C)cccc12	AHR act 71.7 (no result: TAG inh)
Cn1ccnc1SCC(=O)c1c[nH]c2ccccc12	AHR act 70
Nc1ccc2nc(-c3ccccc3)[nH]c2c1	AHR act 67.0
COC(=O)[C@]12C[C@H](CC(=O)NCCc3ccccc3OC)C(=O)N(CCc3ccc(OC)c(OC)c3)C1=C[C@H](C(C)(C)C)O[C@@H]2C	none (no result: TAG inh, AHR act, Efflux pump inh, Tb MetRS inh)
CCCCNC(=O)C1(C(=O)c2ccc(OC)cc2)CC(C(=O)OCC)=NO1 (centres undefined)	none (no result: TAG inh, AHR act, Efflux pump inh, Tb MetRS inh)
O=C(COc1ccccc1/C=C1\SC(=O)NC1=O)Nc1ccc(F)cc1	AHR act 98 (no result: TAG inh)
C=CC(=O)Nc1ccc(CN2C(=O)N(c3c(Cl)c(OC)cc(OC)c3Cl)Cc3cnc(NCCCCN(CC)CC)nc32)cc1	TAG inh 66 (no result: SMARCA2 activ)
S=c1[nH]ncn1/N=C/c1ccccc1	none
Cc1nn(-c2ccccc2)c2sc(C(=O)NC3CCCCCC3)cc12	none (no result: TAG inh, AHR act, Efflux pump inh, Tb MetRS inh)
C=C1C(=O)C23C(O)C1CCC2C12CCCC(C)(COC(C)=O)C1C(O)C3(O)OC2 (centres undefined)	TAG inh 93.0 (no result: AHR act, Efflux pump inh)
Cc1cc(C)n(-c2nc3ccccc3n3nnnc23)n1	none
COc1ccc(OC)c(S(=O)(=O)N2CCC(c3cn4ccccc4n3)CC2)c1	none (no result: TAG inh, AHR act, Efflux pump inh, Tb MetRS inh)
c1ccc(NCCc2ccccn2)cc1	none (no result: AHR act, Efflux pump inh)
O=C(Nc1nc2c(F)cccc2s1)C1CC1	AHR act 48
O=C(Nc1ccc2c(c1)OCO2)c1noc2c1CCCCC2	none (no result: TAG inh)
Nn1c(SCc2ccc(Br)cc2)nnc1-c1n[nH]c2c1CCC2	none (no result: TAG inh, AHR act, Efflux pump inh, Tb MetRS inh)
CCOc1cc(N2CCOCC2)c(OCC)cc1NC(=O)Cn1cnnn1	none
Cc1cc(/C=C(\C#N)C(=O)Nc2ccccc2F)c(C)[nH]1	AHR act 66
O=C(Nc1ccc2ccccc2c1)c1ccccc1O	AHR act 48 (no result: TAG inh)
C[n+]1ccc(/C=C/c2ccccc2O)c2ccccc21	AHR act 63
Brc1ccc(C2=CC(c3cccs3)n3ncnc3N2)cc1 (centres undefined)	AHR act 84.5
CCOC(=O)[C@@]12CCCC=C1N(CCc1ccc(Cl)cc1)C(=O)[C@H]2CC(=O)NCc1ccc(C)o1	none (no result: TAG inh, AHR act, Efflux pump inh, Tb MetRS inh)
O=C(COc1ccc(C(=O)NCc2cccnc2)cc1)Nc1cccc(C(F)(F)F)c1	none
O=[N+]([O-])c1ccc2c3n([n+]([O-])c2c1)CCN=C3c1ccc(Cl)cc1	AHR act 48
CC1=NN(c2ccccc2)C(=O)/C1=C\c1c(C)[nH]n(-c2ccccc2)c1=O	none
COC(=O)[C@]12C[C@H](CC(=O)NCCC(C)C)C(=O)N(Cc3ccco3)C1=C[C@H](COCc1ccccc1)O[C@@H]2C	none (no result: TAG inh, AHR act, Efflux pump inh, Tb MetRS inh)
Cc1ccc(-c2n[nH]c(=S)n2/N=C/c2cccs2)cc1	AHR act 55
CCn1c(SCc2nc3ccccc3c(=O)[nH]2)nc2ccccc2c1=O	AHR act 67.3 (no result: TAG inh)
Cc1ccccc1-c1nnc2n1N=C(c1ccc(O)c(O)c1)CS2	none (no result: TAG inh, AHR act, Efflux pump inh, Tb MetRS inh)
